# High-throughput results from PubChem.
# UHRF1 MBD2 ctr – blocks human UHRF1 binding to methylated DNA; Q96T88; UHRF1 binding to methylated oligo, TR-FRET; inhibition, % at 4.4 µM; 370,000 tested, 0.75% active; AID 687016; in the data active = inhibition above about 21%;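 note: UHRF1 SRA domain binding a hemimethylated CpG hairpin DNA probe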
# TDP2 absorb – blocks human TDP2 phosphodiesterase activity; O95551; recombinant TDP2, T5PNP hydrolysis, p-nitrophenol absorbance 415 nm; inhibition, % at 12.8 µM; 370,000 tested, 0.34% active;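 active = inhibition above the mean of all tested compounds plus 3 SD, set per campaign, cut at about 25% in these data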
#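 Test system: human TDP2 enzyme; Input: 120 nM TDP2 per well; Buffer or medium: Mg2+-containing Tris-HCl buffer, pH 7.5; Reagent: 5 mM T5PNP; Dosing: 12.8 µM single point, 1% DMSO; Incubation: reaction 2 h, 37 °C; Detection: p-Nitrophenol epi absorbance; Read-out: % inhibition relative to enzyme-containing and enzyme-free wells; Replicates: single well per compound.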
# PRMT1 inh – blocks human protein arginine methyltransferase 1 | Q99873 | recombinant PRMT1, activity-based probe fluorescence polarization | inhibition, % at 2.79 µM | 370,000 tested, 1.3% active;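 active = inhibition above about 21% made by adding two undisclosed values, limit read from the data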
# SIAE inh – blocks human sialic acid acetylesterase; SIAE FP-Rh probe binding, fluorescence polarization; inhibition, % at 9.66 µM; 370,000 tested, 0.69% active; AID 1053197;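 active = inhibition above a cutoff: mean of compounds within the control limits plus 3 SD of those, cut at about 17% in these data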
# LEDGF integ inh – blocks HIV-1 LEDGF/p75-dependent DNA integration; inhibition, % at 3.7 µM; 370,000 tested, 0.64% active; TR-FRET IN-LEDGF/p75 DNA integration, Eu/Cy5;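 active = inhibition above the screen-wide mean plus 3 SD, cut at about 13% in these data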;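 note: signal is the Cy5 over europium emission ratio at 671 and 618 nm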
# MBD2 inh – inhibitors of human MBD2 binding to methylated oligonucleotide; Q9UBB5; TR-FRET; inhibition, % at 4.4 µM; 370,000 tested, 0.31% active; in the data active = inhibition above about 13%
# Target sequence (Q9UBB5 whole entry, looked up): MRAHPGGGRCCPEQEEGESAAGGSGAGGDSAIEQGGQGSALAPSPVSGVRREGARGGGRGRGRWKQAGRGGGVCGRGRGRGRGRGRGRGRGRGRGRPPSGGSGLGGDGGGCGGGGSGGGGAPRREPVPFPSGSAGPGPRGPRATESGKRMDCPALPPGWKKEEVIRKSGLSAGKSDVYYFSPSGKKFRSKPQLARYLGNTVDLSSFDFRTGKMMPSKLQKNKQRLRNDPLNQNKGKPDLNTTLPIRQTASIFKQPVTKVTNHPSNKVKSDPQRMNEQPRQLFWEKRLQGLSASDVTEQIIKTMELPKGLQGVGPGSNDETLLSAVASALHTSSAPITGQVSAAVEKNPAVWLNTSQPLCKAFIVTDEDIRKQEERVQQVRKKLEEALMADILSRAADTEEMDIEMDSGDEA
# UHRF1 ctr MBD2 – UHRF1 methyl-oligo binding inhibition as MBD2 counter-screen; 1,000 tested, 25% active; AID 720530; UHRF1 binding to methylated oligonucleotide, TR-FRET; shares compounds with MBD2 inh; inhibition, % at 4.4 µM; in the data active = inhibition above about 21%;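 note: UHRF1 SRA domain binding a labeled hemimethylated CpG hairpin DNA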
# MBD2 confirm – MBD2-DBD methyl-DNA binding inhibition, TR-FRET confirmation; shares compounds with MBD2 inh; TR-FRET MBD2-DBD binding to methylated oligonucleotide; inhibition, % at 4.4 µM; 1,000 tested, 26% active; AID 720531
# TDP2 inh conf – confirmation of human TDP2 inhibitors; recombinant human TDP2, absorbance read-out; 1,100 tested, 22% active; shares compounds with TDP2 absorb; inhibition, % at 12.8 µM; in the data active = inhibition above about 25%
# IN multimer up – HIV-1 integrase multimerization activation, counter-screen | shares compounds with LEDGF integ inh | TR-FRET HIV-1 integrase multimerization, biochemical | activation, % at 7.7 µM | 2,000 tested, 17% active | AID 1053131; in the data active = activation above about 8.9%
# TRFRET interf – TR-FRET optical interference, LEDGF/p75 integration counter-screen; shares compounds with LEDGF integ inh; TR-FRET optical interference counterscreen, HIV-1 IN multimerization; inhibition, % at 7.7 µM; 2,000 tested, under 10 active; AID 1053135;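 active = inhibition above the mean over all tested compounds plus 3 SD, which no compound reached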
# LEDGF integ conf – confirmation of HIV-1 LEDGF/p75-dependent integration inhibitors. shares compounds with LEDGF integ inh. TR-FRET LEDGF/p75-dependent HIV-1 integration, biochemical. inhibition, % at 3.7 µM. 2,000 tested, 36% active. AID 1053136
# Numbers stand for hits; . = inactive; / = no result given; ! = not active in a repeat. Shown are actives, neighbours in structure and some others; about 3.3% of the full set was active somewhere. Cut-off read from the data, not from the text of the source, unless noted: active = inhibition above about 14%; inactive = the rest.
SMILES,UHRF1 MBD2 ctr,TDP2 absorb,PRMT1 inh,SIAE inh,LEDGF integ inh,MBD2 inh,UHRF1 ctr MBD2,MBD2 confirm,others
CSc1nsc(SCC(=O)Nc2ccc(C(N)=O)cc2)n1,.,.,.,.,.,23,.,.,
COCCn1c(C)cc(C(=O)COC(=O)c2cc3c(s2)CCC3)c1C,.,.,.,.,.,16,23,19,
COC(=O)C1CCN(C(=O)c2cc(-c3ccco3)nc3ccccc23)CC1,40,.,22,.,28,22,30,22,IN multimer up=15;TRFRET interf=.;LEDGF integ conf=49
O=C(CCO)c1ccc(O)cc1,28.3,.,.,.,31.6,16.2,55.4,27.6,IN multimer up=54.3;TRFRET interf=.;LEDGF integ conf=71.2
CCCCN(C(=O)c1cccc(-n2cccc2)c1)c1c(N)n(Cc2ccccc2)c(=O)[nH]c1=O,33,.,.,.,.,18,43,35,
O=C1CCCC2=C1C(c1ccco1)Nc1ccc3ccccc3c12 (stereo not drawn),50,.,44,.,33,22,48,21,IN multimer up=.;TRFRET interf=.;LEDGF integ conf=53
O=Cc1ccc2oc3nc4n(c(=O)c3c(=O)c2c1)CCCS4,.,.,.,.,20,18,38,36,IN multimer up=17;TRFRET interf=.;LEDGF integ conf=32
COc1cc(/C=N/NC(=O)Nc2ccccc2)ccc1OC(C)=O,.,.,.,.,.,.,/,/,
COc1cc(C)ccc1OCC(=O)OCC(=O)c1cc(C)n(CC2CCCO2)c1C (stereo not drawn),.,.,.,.,.,.,/,/,
CC(=O)c1sc2nc(-c3ccco3)ccc2c1N,92,.,52,.,59,45,28,.,IN multimer up=.;TRFRET interf=.;LEDGF integ conf=.
COc1ccccc1/C=C1/C(=O)N(c2ccccc2)N=C1C,.,80.2,.,.,52.0,18.3,.,.,TDP2 inh conf=.;IN multimer up=.;TRFRET interf=.;LEDGF integ conf=.
CCCCn1c(NS(=O)(=O)c2ccccc2)c(S(=O)(=O)c2ccc(C)cc2)c2nc3ccccc3nc21,.,88.5,.,.,22.7,21.4,.,13.9,TDP2 inh conf=94.8;IN multimer up=.;TRFRET interf=.;LEDGF integ conf=72.5
Cc1ccc(C(=O)NCc2cccnc2)cc1S(=O)(=O)N1CCCCCC1,.,.,.,.,.,.,/,/,
Oc1[nH]c2ccccc2c1N=Nc1nc(Nc2ccccc2)nc(N2CCOCC2)n1,.,.,.,.,.,.,/,/,
CCN(CC)S(=O)(=O)c1ccc(C(=O)NCc2ccc3c(c2)OCO3)cc1,.,.,.,.,.,.,/,/,
CCCn1nc2cc(C(=O)NCc3ccc(OC)cc3)ccc2c1OCC,29,38,.,.,.,14,.,.,TDP2 inh conf=.
O=C(/C=C/c1ccco1)N(c1ccccn1)c1ccccn1,51.9,.,.,.,21.7,23.4,57.4,27.5,IN multimer up=.;TRFRET interf=.;LEDGF integ conf=46.4
CCn1c(=O)n(CC(=O)N2CCN(c3ccc(F)cc3)CC2)c(=O)c2ccccc21,.,.,.,.,.,.,/,/,
COc1ccc(NC(=S)NC(=O)/C=C/c2ccco2)cc1,.,.,.,.,.,.,/,/,
COc1ccc(NC(=O)c2cccs2)cc1C(=O)N1CCN(c2ccccc2)CC1,.,.,.,.,.,24,.,.,
Cc1ccc(S(=O)(=O)Cc2ccc(C(=O)OCc3ccccc3)cc2)cc1,.,.,.,.,.,.,/,/,
CC[C@@]1(c2ccc(C)cc2)C(=O)N(C(=O)OC(C)C)N1C(=O)OC(C)C,.,.,.,.,.,.,/,/,
O=C(O)Cc1ccc(-n2cccc2)cc1,30,.,.,.,.,14,57,28,
Cc1nc2ccccc2c(=O)n1/N=C/c1ccc(O)c(O)c1O,37.2,.,.,.,60.6,26.8,.,.,IN multimer up=18.5;TRFRET interf=.;LEDGF integ conf=80.4
CCc1nccn1CC(=O)c1ccc(O)c(O)c1,.,.,.,.,.,.,/,/,
SMILES,UHRF1 MBD2 ctr,TDP2 absorb,PRMT1 inh,SIAE inh,LEDGF integ inh,MBD2 inh,UHRF1 ctr MBD2,MBD2 confirm,others
CN(C)c1ccc(O)c2c1CC1CC3[C@@H](N(C)C)C(=O)C(C(N)=O)=C(O)[C@]3(O)C(=O)C1=C2O (stereo partly drawn),80.2,.,31.3,25.0,77.1,35.5,36.1,14.9,IN multimer up=51.1;TRFRET interf=.;LEDGF integ conf=48.4
Clc1cc(Cl)cc(CNC2CCC23CCC(c2ccccc2)CC3)c1 (stereo not drawn),.,.,.,.,.,.,/,/,
CC(C)c1nnc(NC(=O)COc2ccc3c(c2)OCO3)s1,.,.,.,.,.,.,/,/,
CCCn1c2ccccc2c2nnc(SCC(=O)OC)nc21,.,.,.,.,.,.,/,/,
Cc1cc(NC(=O)c2ccc3[nH]c(C)c(C)c3c2)ccn1,.,.,.,.,.,14,.,.,
O=C(COC(=O)/C=C/c1ccco1)Nc1ncc(C(F)(F)F)cc1Cl,55.0,.,.,.,31.3,14.2,27.5,.,IN multimer up=.;TRFRET interf=.;LEDGF integ conf=14.3
C=CC(=O)N1C/C(=C/c2ccc(F)cc2)C(=O)/C(=C\c2ccc(F)cc2)C1,40,.,.,.,14,15,25,15,IN multimer up=11;TRFRET interf=.;LEDGF integ conf=18
CCCCN(C)C(=O)CN1C(=O)C2CCCCN2C(=O)c2ccccc21 (stereo not drawn),.,.,.,.,.,.,/,/,
O=C(/C=C/c1ccco1)NC(=S)Nc1ccc(C(=O)O)cc1,86.8,40.2,24.2,.,62.9,48.2,75.5,30.4,TDP2 inh conf=.;IN multimer up=37.5;TRFRET interf=.;LEDGF integ conf=53.4
CCCCn1c(NC(C)=O)c(C#N)c2nc3ccccc3nc21,.,.,.,.,.,.,/,/,
Cc1ccc(-c2nnc(SCC(=O)Nc3ccc(F)cc3F)n2Cc2ccco2)cc1,.,.,.,.,.,.,/,/,
O=C(/C=C/c1cccs1)Nc1scc(-c2ccccc2)c1C(=O)O,21.8,.,.,.,23.4,14.1,.,.,IN multimer up=.;TRFRET interf=.;LEDGF integ conf=35.3
CC1(C)S[C@@H]2[C@H](NC(=O)[C@H](N)c3ccccc3)C(=O)N2[C@H]1C(=O)O,81!,.,.,.,52!,47!,77,31,
